The results in this text go back to PubChem BioAssay AID2445 (The Scripps Research Institute Molecular Screening Center, 2010).

In all, about 320,000 compounds went through this assay and about 200 (0.062%) were called active. For the sample, actives were picked, then their nearest neighbours and some compounds at random. Values without a mark were called inactive.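 Rule for the calls: active = activation above that plate's cutoff, the mean activation of tested compounds plus 3 SD (cut at about 6.6% in these data, passing the limit was not always enough); inactive = the rest.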

The assay deals with Oxytocin receptor (Homo sapiens) (UniProt P30559). Put plainly: enhancers of oxytocin-evoked OXTR calcium signal – fluorescence, CHO-OTR cells, Fluo-8 calcium, primary screen (AID 2445).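 Note: 100% uses oxytocin at 75 nM as the full agonist control.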 The following applies: Fluo-8 calcium fluorescence, potentiator mode, at 3 µM, hits give high values, 0% = oxytocin EC15, 100% = EC100. The procedure, abridged: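 Assay system: CHO-OTR cells, human receptor / Also added: oxytocin at about EC15, sub-maximal agonist stimulus / Dosing: single dose, 3.0 µM nominal final compound concentration / Incubation: 6 min pre-incubation, 100 s read / Technique: Fluo-8 calcium dye fluorescence / Read-out: % activation vs EC15 and EC100 oxytocin / Benchmarks: EC15 oxytocin low, 75 nM oxytocin high / Replicates: singlicate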
Sequence of Oxytocin receptor (Homo sapiens) (P30559 whole entry, looked up): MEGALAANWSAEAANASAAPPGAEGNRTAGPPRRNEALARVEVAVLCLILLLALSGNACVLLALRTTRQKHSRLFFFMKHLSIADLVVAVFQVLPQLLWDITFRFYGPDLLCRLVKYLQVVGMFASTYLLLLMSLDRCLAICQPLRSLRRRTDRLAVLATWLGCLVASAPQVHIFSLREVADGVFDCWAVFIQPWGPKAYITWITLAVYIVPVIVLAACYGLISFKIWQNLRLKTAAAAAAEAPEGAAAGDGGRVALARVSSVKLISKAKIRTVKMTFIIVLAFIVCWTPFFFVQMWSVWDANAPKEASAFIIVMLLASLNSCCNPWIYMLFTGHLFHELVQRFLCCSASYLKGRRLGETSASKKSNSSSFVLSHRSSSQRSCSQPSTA
For `COc1ccc(CCNC(=O)CCc2cn(C)c3ccccc23)c(OC)c1`, the activation was -6.44%.

Take `O=C1CC(c2c(F)cccc2Cl)C(n2cncn2)C(O)=C1C1NCCc2ccccc21` (configuration not stated): the activation is 2.91%. With `Cc1noc(/C=C/c2ccco2)c1S(=O)(=O)N1CCC(C(=O)Nc2ccc(Cl)cn2)CC1`, the activation was -2.32%. As to `O=S(=O)(NCCOc1cccc2cccnc12)c1ccc(F)cc1`, the activation is -8.04%. `Cn1c(=O)c2sccc2n(Cc2ccc(Br)cc2)c1=O`: the activation is -7.63%. To `CCCCn1c(N)c(N2CCOCC2)c(=O)n(CC(=O)NCCc2ccccc2)c1=O` belongs 14.8% (active); to `C/C(=N\NC(=O)c1ccc(C)cc1)C1C(=O)c2ccccc2C1=O`, -16.2%; to `CN(C)c1cc(N)c2ccccc2n1` (tested in a mixture with another compound), -14.8%. As to `NC(=O)C1CC(=O)N(c2ccc(OCC(=O)NCc3ccccc3)cc2)C1` (configuration not stated), the activation was 2.9%. On to `Cc1cc(C)c2c(c1)c(C)cc1nnc(SCC(=O)NCc3ccco3)n12`, for which the activation is -0.06%. For `CCO[C@H]1OC(C(=O)Nc2ccccc2)=C[C@@H](C2CC2)[C@@H]1CCCO`, the activation was -3.89%.

Take `CC(=O)N/C(=N/c1nc(C)cc(C)n1)Nc1ccc(F)cc1F`: the activation was 2.96%. For `CCOC(=O)C1=C(C)OC(N)=C(C#N)C1c1cncc(-c2ccc(F)cc2)c1` (configuration not stated), the activation is -4.76%.

As for `COC(=O)c1ccc(C2CC(=O)Nc3cc(OC)c(OC)cc32)cc1` (configuration not stated), the activation is -2.55%. Take `CC(OC(=O)c1c(F)cccc1F)C(=O)NCCC1=CCCCC1` (configuration not stated): the activation is -1.25%. For the compound `O=C(CCc1nnc2ccc(NCc3ccccc3Cl)nn12)NCC1CCN(C2CCCC2)C1` (configuration not stated), the activation was -8.06%.

For `Cc1ccc(CNC(=O)C2CCCN2S(=O)(=O)c2ccc3c(c2)C(C)(C)C(=O)N3C)cc1` (configuration not stated), the activation was -1.94%. `Cc1c(C)c2c(OCC(=O)N[C@@H](C(=O)O)c3ccccc3)cc3c(c2oc1=O)CCC(C)(C)O3`: the activation is 0.86%. To `O=C(COC(=O)c1ccc(F)cc1F)Nc1ncccn1` belongs -2.64%. In the case of `Cc1cc(NC(=O)CSc2nc(=O)cc(N)n2-c2ccc(F)cc2)no1`, the activation is 0.45%.

Regarding `CN(C(=O)c1cccc(NC(=O)Cc2ccc([N+](=O)[O-])cc2)c1)C1CCC1`, the activation was -0.31%. The result for `O=C(COC(=O)Cn1cnc2ccccc21)Nc1cccc2c1C(=O)c1ccccc1C2=O` reads -2.58%; that for `COc1cc(NC(=O)COC(=O)c2ccc([N+](=O)[O-])s2)cc(OC)c1OC`, -5.07%; that for `Cc1ccc(-c2nnc(-n3nnc4ccccc43)c3ccccc23)cc1`, -11.2%. For the compound `CC1CN(CC(=O)NC(C)c2ccccc2)CC(C)O1` (configuration not stated), the activation was -2.73%. As to `O=C(Cn1cc(C(F)(F)F)ccc1=O)Nc1ccc2c(c1)OCCO2`, the activation was 2.63%. With `OC(c1ccc(Cl)cc1)C(CN1CCOCC1)c1ccccc1` (configuration not stated), the activation is -9.47%. As to `Cc1cccc(OCC(O)CN2CCN(S(=O)(=O)c3ccc(C)cc3C)CC2)c1` (configuration not stated), the activation is -12%. For `COC(=O)CSc1snnc1-c1ccc(Cl)c(Cl)c1`, the activation is -15.7%.

Regarding `COc1cc(S(=O)(=O)N2CCN(C(=O)C3CC3)CC2)ccc1NC(C)=O`, the activation is 5.54%. The result for `Cc1c(CN2CCC(CO)(CCOc3ccccc3)CC2)[nH]c2ccc(Cl)cc12` reads -15%; that for `OCCN1CCOCCOCCN(CCO)CCN(CCO)CC1`, -14%; that for `COc1cc(/C=C2\SC(=O)NC2=O)ccc1OCc1ccc(Cl)nc1`, -15.2%.

`CS(=O)(=O)Nc1ccccc1C(=O)OCC(=O)NC1CC1`: the activation was -5.14%. Consider `O=C(OCCN1C(=O)c2ccccc2C1=O)[C@@H]1CC(O)CN1S(=O)(=O)c1ccccc1[N+](=O)[O-]` (some centres not stated), for which the activation was -5.05%.

On to `Cc1cccc(N2CCN(C(=O)CN(C)S(=O)(=O)c3ccc4c(c3)CCC(=O)N4)CC2)c1C`, for which the activation was -9.67%. Take `CC(C)Oc1ccccc1C(=O)NC(CO)C(=O)O` (configuration not stated): the activation is 7%.

With `Cc1nc(NCc2ccccc2)c(C(N)=O)c2c1COC(C)(C)C2`, the activation was -7.89%.

Consider `C=CCN(N=Nc1cccc([N+](=O)[O-])c1)c1cccc([N+](=O)[O-])c1`, for which the activation was -14.2%. The result for `CC1CCC(NS(=O)(=O)c2ccc3c(c2)CC(=O)N3)CC1` (configuration not stated) reads -7.03%. To `COc1ccc2c(c1)CC[C@@H]1[C@@H]2CC[C@]2(C)C(=O)CC[C@@H]12` belongs -6.25%.

`CCCCNc1c(-c2cccc(Sc3ccc(OC)cc3)c2)nc2ccccn12`: the activation was -2.7%.

Consider `COC(=O)C1CCN(C(=O)COC(=O)c2cc(S(=O)(=O)N3CCOCC3)ccc2C)CC1`, for which the activation was -5.03%. In the case of `Nc1cc(OC(=O)c2ccccc2Br)nn1S(=O)(=O)c1ccccc1`, the activation is -18.3%. As to `COc1ccccc1C(=O)NC(=S)Nc1ccccc1N1CCCCC1`, the activation is -5.57%.

Regarding `COc1cccc(NC(=O)CSc2nnc(Cc3ccc(OC)c(OC)c3)o2)c1`, the activation was -7.75%.

Regarding `Cc1ccc(N2C(=O)CN=C2Nc2nc(C)cc(C)n2)cc1`, the activation is -1.27%. With `O=C(COC(=O)c1cc(=O)[nH]c2ccccc12)Nc1nc(-c2cccc(Br)c2)cs1`, the activation is 2.69%. To `CC(C)Cn1c(CN(Cc2ccccc2)Cc2ccccc2)nc2c1c(=O)n(C)c(=O)n2C` belongs -4.31%. The result for `c1ccc(-c2cn3c(n2)CCc2ccc4cccnc4c2-3)cc1` reads 0.09%. Take `O=C(NCc1ccc(Cl)cc1)C(=O)NCC1CCCN1S(=O)(=O)c1cccs1` (configuration not stated): the activation was -5.47%. Turning to `CC1CCCCC12NC(=O)N(CC(=O)Nc1ccc(S(=O)(=O)Nc3ncccn3)cc1)C2=O` (configuration not stated), the activation was 1.55%. To `Cc1ccc(OCc2nnc(SC3CCc4ccccc4C3=O)n2C)cc1` (configuration not stated) belongs -7.17%. In the case of `NC1=NN(c2cccc(C(=O)O)c2)C(=O)C1`, the activation was -3.83%. Take `CCCc1cc(=O)oc2cc(OCC(=O)Nc3ccc(CN4CCOCC4)cc3)c(Cl)cc12`: the activation was 2.03%. To `Cc1cc(C)cc(NC(=O)CSc2ccccc2)c1` belongs 12.9% (active); to `COc1ccccc1CNS(=O)(=O)CC12CCC(CC1=O)C2(C)C` (configuration not stated), -12.6%; to `COc1ccc(Br)c2c1C(=O)CC2`, -5.51%. Regarding `CCc1ccc(C(=O)NC(=S)Nc2ccccc2N2CCOCC2)cc1`, the activation is -6.63%. On to `CCN(CC(=O)NCc1cccs1)C(=O)c1cccc(S(=O)(=O)Nc2ccccc2OC)c1`, for which the activation was -5.42%. As to `O=C(COC(=O)CCc1nc2ccccc2c(=O)[nH]1)Nc1ccc(N2CCOCC2)cc1`, the activation is -2.47%.

For the compound `C=CCNC(=O)COC(=O)CNC(=O)c1cc(Cl)cc([N+](=O)[O-])c1`, the activation was 6.81%. For `Cc1ccc(CNS(=O)(=O)c2ccc3c(c2)N(C)CCO3)cc1`, the activation is -5.63%. The result for `Cc1c(Cl)cccc1NC(=O)[C@@]1(CC(=O)O)CC(/C=C/c2ccccc2)=NO1` reads -10.7%. `O=C(Nc1ccc(F)cc1F)N1CCCN(CCOc2ccccc2)CC1`: the activation is -5.95%. Turning to `CCCCCCSc1ccc(-c2nc3ccc(Cl)cn3c2NCc2ccccc2)cc1`, the activation was -4.96%.

As for `CSc1ncccc1C(=O)OCc1ccc(Br)cc1`, the activation was -14.7%.

Regarding `Brc1ccc(-c2n(-c3ccccn3)c3ccccc3[n+]2-c2ccccn2)cc1`, the activation is -4.84%. To `Cc1cccc2c1-c1sc(C(=O)NCCCN3CCc4ccccc4C3)cc1CO2` belongs -6.4%; to `CCCCCCCCCCCCN1[C@@H](CC(C)=O)c2cc(F)cc(F)c2S1(=O)=O`, 9.85%.

As for `CC(Oc1ccc(F)cc1)C(=O)Nc1ccccc1C(=O)NC1CC1` (configuration not stated), the activation is 2.5%. As to `CCCCn1c(N)c(N(CC(C)C)C(=O)CSc2ccc([N+](=O)[O-])cc2)c(=O)[nH]c1=O`, the activation is 1.02%. To `O=C1/C(=C/c2ccc3c(c2)OCO3)Oc2cc(OCC(=O)N3CC(O)C[C@H]3C(=O)O)ccc21` (some centres not stated) belongs -2.05%; to `CCC(C)N(C(=O)COC(=O)C1C(C(=O)OC)=C(C)NC(C)=C1C(=O)OC)C1CCS(=O)(=O)C1` (configuration not stated), -7.92%; to `O=C(O)CCCCOn1ccnc1`, 3.24%. To `CCCCNc1c(-c2ccc(OC)c(Sc3ccc(OC)cc3)c2)nc2ccc(Cl)cn12` belongs 13.1% (active); to `O=C(CN(Cc1ccccc1)C(=O)CCC(=O)Nc1ccccn1)NCCc1ccccc1`, -8.23%; to `CC1CCC2CCCCC2N1C(=O)c1cc([N+](=O)[O-])cc([N+](=O)[O-])c1` (configuration not stated), -6.56%.

Take `Cc1nc(CNS(=O)(=O)c2ccc(Oc3ccccc3)cc2)cs1`: the activation is -14.3%.

As for `Cn1c(N)c(C(=O)COC(=O)c2ccccc2NCc2ccco2)c(=O)n(C)c1=O`, the activation is -14.4%. To `CCCCCCNS(=O)(=O)c1ccccc1Br` belongs -3.1%.

`CCOc1ccccc1Nc1nnc(SCC(=O)NCC2CCCO2)s1` (configuration not stated): the activation is 0.07%. The result for `CN(Cc1ccccc1Cl)C(=O)C1CCC(=O)N(CCc2cccc(F)c2)C1` (configuration not stated) reads 5.76%; that for `NS(=O)(=O)c1cc(C(=O)OCC(=O)NNC(=O)c2ccccc2)ccc1Cl`, -5.64%; that for `O=P(O)(CP(=O)(c1ccccc1)c1ccccc1)c1ccccc1`, -9.44%.

As to `COc1ccc(SCc2noc(C(=O)NCC3CCCO3)c2C(=O)O)cc1` (configuration not stated), the activation was 3.88%. On to `COc1cc2c(cc1OC)C(=O)NCC(C)(C)O2`, for which the activation was 0.49%. As for `Cc1ccc(CS(=O)(=O)CCC(=O)NC2CC2)cc1`, the activation was 0.82%. To `O=C(NCCCN1CCCCC1)C1CCCN(c2ncnc3c2nc2n3CCCCC2)C1` (configuration not stated) belongs -5.62%; to `OC(COc1ccc(F)cc1Cl)CN1CCc2ccccc2C1` (configuration not stated), -6.27%. To `O=C(CNC(=O)c1ccc2ccccc2c1)Nc1ncccc1O` belongs 1.14%. The result for `COCCn1c(CN(Cc2ccccc2)Cc2ccccc2)nc2c1c(=O)n(C)c(=O)n2C` reads 6.98% (active).
